Here are results for 6 molecules from ChEMBL document CHEMBL1144022, “Synthesis and anti-HIV activity of 4'-substituted 4'-thiothymidines: a new entry based on nucleophilic substitution of the 4'-acetoxy group” (J Med Chem, 2008).

The source made the active and inactive calls. No cut-off for these calls is given here.

Data set [1] concerns Human immunodeficiency virus 1. As to the kind of experiment: Antiviral activity against HIV1 3B in human MT4 cells assessed as virus-induced cytopathogenicity after 4 days by MTT assay. The format is functional, organism-based. Conditions: Human immunodeficiency virus 1, 3B, MT4, 96 h. The procedure, abridged: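 MT-4 cells (1 × 10⁵ cells/mL) were infected with HIV-1 IIIB at an MOI of 0.02 and cultured with various concentrations of compound for 4 days at 37 °C. Viable cells were counted by MTT. The value is the concentration giving 50% protection against the viral cytopathic effect.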

A short description of data set [2]: Cytotoxicity against human MT4 cells after 4 days by MTT assay. It counts as cell-based. The procedure, abridged:
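Mock-infected MT-4 cells were run in parallel with the antiviral assay, with various concentrations of compound for 4 days at 37 °C. Viability was read by MTT. The value is the concentration that reduces viability by 50%.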

For data set [3], the system named is Human immunodeficiency virus 2. The experiment in a line: Antiviral activity against HIV2 in human M8166 cells assessed as virus-induced cytopathogenicity after 4 days by MTT assay. The format is functional, organism-based. Conditions: Human immunodeficiency virus 2, M8166, 96 h. In outline:
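M8166 cells (1 × 10⁵) were infected with HIV-2 at an MOI of 0.1 and cultured with various concentrations of compound for 4 days at 37 °C. Viability was read by MTT. The value is the concentration giving 50% protection against the viral cytopathic effect.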

A short description of data set [4]: Cytotoxicity against human M8166 cells after 4 days by MTT assay. The format is cell-based.
In data set [5] the test system is Human immunodeficiency virus type 1 reverse transcriptase (Human immunodeficiency virus 1), Q72547 [M184V]. The experiment in a line: Activity at reverse transcriptase M184V mutant in HIV1 assessed as suppression of replication.

Regarding `C#C[C@]1(CO)S[C@@H](n2cc(C)c(=O)[nH]c2=O)C[C@@H]1O`, the half-maximal effective concentration (EC50) turned out to be 0.31 µM in data set [1] and 0.13 µM in data set [3]. Further, the CC50 at 96 h is over 100 µM in data set [2] and over 10 µM in data set [4]. Moreover, the result in data set [5] was Active.
In the case of `CO[C@]1(CO)S[C@@H](n2cc(C)c(=O)[nH]c2=O)C[C@@H]1O`, the figures for the EC50 in data set [1] and in data set [3] were over 4 µM and 1.2 µM, respectively. The CC50 at 96 h in data set [2] and in data set [4] was over 100 µM each time.
Consider `Cc1cn([C@H]2C[C@H](O)[C@@](C#N)(CO)S2)c(=O)[nH]c1=O`, for which the 50% effective concentration (EC50) was determined as 0.037 µM in data set [1] and 0.023 µM in data set [3]. The results for the CC50 at 96 h in data set [2] and in data set [4] were over 100 µM and over 10 µM, respectively. Moreover, in data set [5], the result was Active.
In the case of `Cc1cn([C@H]2C[C@H](O)[C@](CO)(N=[N+]=[N-])S2)c(=O)[nH]c1=O`, the half-maximal effective concentration (EC50) in data set [1] turned out to be 0.02 µM; in data set [3], 0.024 µM. Moreover, the CC50 at 96 h was 40 µM in data set [2] and over 10 µM in data set [4].
In the same order, the values of `C=CC[C@]1(CO)S[C@@H](n2cc(C)c(=O)[nH]c2=O)C[C@@H]1O` are over 100 µM, over 100 µM, over 100 µM and over 100 µM.
On the same counts, the results for `Cc1cn([C@H]2C[C@H](O)[C@](CO)(Sc3ccccc3)S2)c(=O)[nH]c1=O` are over 100 µM, over 100 µM, over 100 µM and over 100 µM.
